# Test results as given in PMC11529722 (Science Advances, 2024).
# How the values were obtained:
# pepsin [1] = experiment: pepsin in hydrochloric acid solution; conditions: 37°C, up to 150 min
# chymotrypsin = experiment: chymotrypsin; conditions: set for optimal enzyme activity, up to 1 hour
# pronase = experiment: pronase; conditions: set for optimal enzyme activity, up to 1 hour
# elastase = experiment: elastase; conditions: set for optimal enzyme activity, up to 1 hour
# VCP protein = VCP protein (Homo sapiens, UniProt P55072); experiment: BLI; format: binding; conditions: immobilized VCP
# Method in brief: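 Anti-His biosensor hydrated, then His-tagged VCP (50 µg/ml in sodium acetate buffer, pH 6.5) immobilized. Test compound (peptide or polymer) dissolved in tris buffer (pH 8.4) and run over a range of concentrations as analyte. KD, on-rate (ka) and off-rate (kd) were measured for each analyte by biolayer interferometry (BLItz).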
# C3a in human serum = experiment: C3a complement activation ELISA; conditions: human serum 4 hours; P1 at 9.9 and 33 μM (3 and 10 mg/kg); n = 4
# Method in brief: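 Test compound incubated in human serum at 1:250 and 1:500 (compound:serum) for 4 h, then diluted. C3a ELISA: 2 h in C3a antibody-coated wells with shaking, 3 washes, biotin primary antibody 1 h, washes, streptavidin 1 h, substrate 30 min, absorbance 450 nm. Cobra venom factor positive control; DPBS vehicle.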
# R6/2 mice [2] = experiment: In vivo efficacy in HD R6/2 mice: body weight, survival, behavior; design: species or system mouse
# Method in brief: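 Male hemizygous R6/2 mice (HD exon 1, 100–150 CAG) and WT littermates. Saline, peptide (3 mg kg⁻¹ day⁻¹) or polymer (1.69 mg kg⁻¹ day⁻¹) given by subcutaneous 28-day osmotic pump from 6 weeks; pump replaced after 4 weeks. Weekly tail suspension 20 s, weeks 7–13, clasping scored 0–3. Body weight and survival recorded throughout. 13–32 mice/group for behaviour.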
# red blood cells = experiment: Hemocompatibility: hemolysis; conditions: human red blood cells in PBS, 37°C, 1 hour, absorbance 405 nm, n = 4
# Method in brief: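 Na citrate-anticoagulated whole human blood spun 500g 5 min. Plasma replaced with 150 mM NaCl; wash repeated twice more; RBCs resuspended in PBS. Compound added 1:20 (v/v) to RBC suspension, 37°C 1 h, n = 4. Spun 500g 5 min; supernatant transferred for reading. 20% Triton X-100 positive control; PBS vehicle.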
# pepsin [3] = target: pepsin (Sus scrofa, UniProt P00791); experiment: Enzymatic degradation assay with pepsin by HPLC; format: in vitro ADME; conditions: pepsin 0.1 μM, pH 2, peptide 200 μM, 37°C, up to 150 min, analytical HPLC
# C57BL/6J mice [4] = experiment: Toxicity in C57BL/6J mice: complete blood count; format: in vivo, mouse; conditions: C57BL/6J WT mice, 3 mg/kg with respect to peptide, Alzet osmotic pump, 8 weeks
# Method in brief: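 Healthy male C57BL/6J mice in three groups (n = 3 to 4 per group) received test compound at 3 mg/kg with respect to peptide, or saline as negative control, via subcutaneously implanted osmotic pump for 8 weeks.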
# R6/2 mice [5] = experiment: Neuropathology in striatum of R6/2 mice; format: in vivo, mouse; conditions: 13-week-old R6/2 mice
# R6/2 mice [6] = experiment: VCP level in striatal mitochondrial fractions of R6/2 mice; format: in vivo, mouse; conditions: 13-week-old R6/2 mice, WB, ATPB loading control
# Method in brief: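 Striatum of 13-week-old pump-dosed mice homogenised in 250 mM sucrose, 20 mM Hepes pH 7.5, 10 mM KCl, 1.5 mM MgCl₂, EDTA/EGTA. Passed 20× through a 25-gauge needle, iced 30 min. Spun 800g 10 min, then supernatant 10,000g 20 min at 4°C; pellet washed and re-spun. Mitochondria lysed in 1% Triton X-100; VCP Western blot, ATPB loading control.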
# C57BL/6J mice [7] = experiment: Toxicity in C57BL/6J mice: histopathology scoring; format: in vivo, mouse; conditions: C57BL/6J WT mice, 3 mg/kg with respect to peptide, Alzet osmotic pump, 8 weeks, blinded pathologist
# Method in brief: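 Male C57BL/6J mice, three groups of n = 3–4. Saline, peptide or polymer (3 mg/kg with respect to peptide) given by subcutaneous osmotic pump for 8 weeks.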
# HdhQ111 cells = experiment: Mitochondrial fragmentation assay; format: cell-based, mouse; conditions: 3 μM three times for 3 days, anti-Tom20, at least 95 cells per group, n = 3
# Method in brief: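 HdhQ111 cells dosed at 3 μM three times over 3 days. Fixed in 4% PFA 20 min, permeabilised with 0.1% Triton X-100, blocked with 2% goat serum. Anti-Tom20 (1:4000) overnight at 4°C, Alexa 488 secondary 2 h RT, Hoechst nuclei stain. Confocal imaging; % cells with fragmented mitochondria, ≥95 cells/group, ≥3 independent replicates.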
# [8] = test system: pronase, chymotrypsin, elastase; experiment: Enzyme degradation resistance by SDS-PAGE; format: in vitro ADME; conditions: treated separately with pronase, chymotrypsin and elastase for 1 hour, Coomassie Blue
# Sequence of VCP protein (P55072 whole entry, species assumed): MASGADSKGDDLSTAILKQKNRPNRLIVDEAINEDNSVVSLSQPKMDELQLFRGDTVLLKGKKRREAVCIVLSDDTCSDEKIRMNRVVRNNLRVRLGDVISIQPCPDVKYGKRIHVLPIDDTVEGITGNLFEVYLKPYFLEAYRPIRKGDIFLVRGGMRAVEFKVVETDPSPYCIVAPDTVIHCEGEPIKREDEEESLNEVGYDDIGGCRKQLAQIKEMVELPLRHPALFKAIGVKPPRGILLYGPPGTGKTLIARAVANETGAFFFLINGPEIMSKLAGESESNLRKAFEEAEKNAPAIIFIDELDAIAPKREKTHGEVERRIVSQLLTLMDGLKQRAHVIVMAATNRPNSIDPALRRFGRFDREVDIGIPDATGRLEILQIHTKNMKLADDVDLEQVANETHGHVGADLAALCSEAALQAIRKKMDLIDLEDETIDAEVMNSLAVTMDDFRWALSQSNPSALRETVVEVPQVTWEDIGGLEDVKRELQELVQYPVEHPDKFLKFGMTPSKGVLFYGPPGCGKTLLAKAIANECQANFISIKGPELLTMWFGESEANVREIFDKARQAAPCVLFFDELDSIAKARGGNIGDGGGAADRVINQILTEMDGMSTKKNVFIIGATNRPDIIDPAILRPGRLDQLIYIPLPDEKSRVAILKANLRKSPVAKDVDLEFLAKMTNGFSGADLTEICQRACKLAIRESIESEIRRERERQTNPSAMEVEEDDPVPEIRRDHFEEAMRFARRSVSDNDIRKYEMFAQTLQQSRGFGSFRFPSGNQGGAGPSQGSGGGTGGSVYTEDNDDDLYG
# Sequence of pepsin (Sus scrofa, UniProt P00791) (P00791 60-385): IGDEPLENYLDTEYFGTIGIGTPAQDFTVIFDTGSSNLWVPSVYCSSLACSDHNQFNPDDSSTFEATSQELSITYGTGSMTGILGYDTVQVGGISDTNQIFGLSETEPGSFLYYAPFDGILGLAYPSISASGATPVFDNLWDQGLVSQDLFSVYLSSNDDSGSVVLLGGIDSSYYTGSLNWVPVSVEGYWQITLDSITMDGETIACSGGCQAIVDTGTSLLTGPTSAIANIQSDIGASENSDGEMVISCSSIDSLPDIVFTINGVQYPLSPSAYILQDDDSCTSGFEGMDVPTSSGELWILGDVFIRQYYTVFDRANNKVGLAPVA
sequence,measurement,setting,value
HVLVMSATRR,not cleaved,pepsin [1],no cleavage observed for up to 150 min
same,not cleaved,chymotrypsin,maintained molecular weight after 1 hour
same,not cleaved,pronase,maintained molecular weight after 1 hour
same,not cleaved,elastase,maintained molecular weight after 1 hour
HVLVMSATRR [P1],fold decrease in dissociation constant compared to the HV3-TAT peptide,VCP protein,150 fold
same,koff,VCP protein; dissociation rate constant,2.5e-05 s⁻¹
same,C3a complement activation compared to vehicle,C3a in human serum,did not show a statistically significant difference in activity
same,effects of treatment on WT mice,"R6/2 mice [2]; WT littermates, P1 1.69 mg kg^−1 day^−1, 6 to 13 weeks of age","no significant effects on motor activity, body weight, or neuropathology"
same,body weight vs R6/2 saline control,"R6/2 mice [2]; male R6/2 mice, 3 mg kg^−1 day^−1 per peptide (P1 1.69 mg kg^−1 day^−1), Alzet pump, 6 to 13 weeks of age",significantly inhibiting weight loss
same,survival vs R6/2 saline control,"R6/2 mice [2]; male R6/2 mice, 3 mg kg^−1 day^−1 per peptide, Alzet pump, 6 to 13 weeks of age",extended survival
same,clasping times compared to HV3-TAT-treated mice,"R6/2 mice [2]; male R6/2 mice, tail suspension test",shorter clasping times
same,hindlimb clasping behavior,"R6/2 mice [2]; male R6/2 mice, tail suspension test weekly, 3 mg kg^−1 day^−1 per peptide, Alzet pump",attenuated the clasping behavior
same,hemolytic activity compared to vehicle control,red blood cells,nonsignificant
same,cleavage by pepsin,pepsin [3],no cleavage observed
same,complete blood count and blood chemistry profile vs saline,C57BL/6J mice [4],no significant deviation of any markers
same,striatal BDNF level compared to the HV3-TAT treatment group,R6/2 mice [5]; Western blot,significantly higher level of BDNF
same,mtHtt aggregates in striatum vs saline-treated R6/2 mice,"R6/2 mice [5]; anti-Htt EM48 staining, n = 6",reduced number of mtHtt aggregates
same,DARPP-32 immunohistochemical staining in striatum,R6/2 mice [5]; n = 6,Enhanced levels of DARPP-32
same,VCP level on striatal mitochondria,R6/2 mice [6],blocks aberrant VCP mitochondrial translocation
same,organ pathology vs saline control group,C57BL/6J mice [7],no significant differences in pathology
same,mitochondrial fragmentation vs vehicle,HdhQ111 cells,marked reduction in the number of fragmented mitochondria
same,molecular weight after enzyme treatment (gel electrophoresis),[8],maintained molecular weight
